Results published in ChEMBL document CHEMBL4425169 (ACS Med Chem Lett, 2016).
The source made the active and inactive calls. The calls are words filed in the database; no cut-off is given here.

Key:
[1] = biological target: Voltage-gated inwardly rectifying potassium channel KCNH2 (Homo sapiens, UniProt Q12809); assay: Displacement of [35S]MK-499 from human ERG
Rattus norvegicus [2] = assay: Diuretic activity in Sprague-Dawley rat at 10 mg/kg via oral gavage administered 30 mins prior to void induction by loading saline measured upto 4 hrs relative to vehicle treated control; assay type: functional
In short: (§1)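 Acute 4 h study in Sprague-Dawley rats after oral dosing, n = 5 per group. Urine volume and sodium and potassium excretion were expressed as fold increase over vehicle-treated animals. Significance was tested versus vehicle (p < 0.05 or p < 0.01).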

Rattus norvegicus [3] = assay: Natriuretic activity in Sprague-Dawley rat at 3 mg/kg via oral gavage administered 30 mins prior to void induction by loading saline measured upto 4 hrs relative to vehicle treated control; assay type: functional
In short: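 Acute 4 h diuresis/natriuresis study in SD rats given a single oral dose, n = 5 per group. Urinary sodium output is expressed as fold increase over vehicle-treated animals, with significance tested against vehicle.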

Rattus norvegicus [4] = assay: Natriuretic activity in Sprague-Dawley rat at 10 mg/kg via oral gavage administered 30 mins prior to void induction by loading saline measured upto 4 hrs relative to vehicle treated control; assay type: functional; in short: as §1
Rattus norvegicus [5] = assay: Diuretic activity in Sprague-Dawley rat at 0.3 mg/kg via oral gavage administered 30 mins prior to void induction by loading saline measured upto 4 hrs relative to vehicle treated control; assay type: functional
In short: (§2)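 Acute rat diuresis model in male-unspecified Sprague-Dawley rats, single oral dose, urine collected over 4 h. Urine volume, sodium excretion and potassium excretion expressed as fold increase over vehicle-treated controls; n = 5 per group; significance tested against vehicle.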

Rattus norvegicus [6] = assay: Diuretic activity in Sprague-Dawley rat at 1 mg/kg via oral gavage administered 30 mins prior to void induction by loading saline measured upto 4 hrs relative to vehicle treated control; assay type: functional; in short: as §2
Rattus norvegicus [7] = assay: Kaliuretic activity in Sprague-Dawley rat at 0.3 mg/kg via oral gavage administered 30 mins prior to void induction by loading saline measured upto 4 hrs relative to vehicle treated control; assay type: functional; in short: as §2
Rattus norvegicus [8] = assay: Kaliuretic activity in Sprague-Dawley rat at 1 mg/kg via oral gavage administered 30 mins prior to void induction by loading saline measured upto 4 hrs relative to vehicle treated control; assay type: functional; in short: as §2
[9] = Clearance in rat at 1 mg/kg, iv or 2 mg/kg, po; assay type: ADME, organism-based; conditions: in vivo
In short: (§3)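 Rats dosed once at 1 mg/kg IV and, separately, 2 mg/kg PO, with n = 3. Derived parameters were plasma clearance, Vdss, dose-normalized oral AUC (μM·h·kg/mg), half-life, and oral bioavailability (F%).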

[10] = Volume of distribution at steady state in rat at 1 mg/kg, iv or 2 mg/kg, po; assay type: ADME, organism-based; conditions: in vivo, read-out: Vdss; in short: as §3
[11] = Oral bioavailability in rat at 2 mg/kg; assay type: ADME, organism-based; conditions: in vivo; in short: as §3
[12] = Dose normalized AUC in dog at 2 mg/kg, po; assay type: ADME, organism-based, Canis lupus familiaris; conditions: in vivo
[13] = Half life in dog at 1 mg/kg, iv or 2 mg/kg, po; assay type: ADME, organism-based, Canis lupus familiaris; conditions: in vivo
[14] = Clearance in rhesus monkey at 1 mg/kg, iv or 2 mg/kg, po; assay type: ADME, organism-based, Macaca mulatta; conditions: in vivo
[15] = Drug metabolism in rat hepatocytes assessed as oxidation at 1 uM measured at 120 mins; assay type: ADME, cell-based, Hepatocyte; conditions: 2 h
[16] = Drug metabolism in dog hepatocytes assessed as oxidation at 1 uM measured at 120 mins; assay type: ADME, cell-based, Canis lupus familiaris, Hepatocyte; conditions: read-out: Drug metabolism
[17] = Drug metabolism in human hepatocytes assessed as oxidation at 1 uM measured at 120 mins; assay type: ADME, cell-based, Hepatocyte; conditions: read-out: Drug metabolism
[18] = Drug metabolism in rat hepatocytes assessed as lactone hydrolysis at 1 uM measured at 120 mins; assay type: ADME, cell-based, Hepatocyte; conditions: read-out: Drug metabolism
[19] = Drug metabolism in human hepatocytes assessed as lactone hydrolysis at 1 uM measured at 120 mins; assay type: ADME, cell-based, Hepatocyte; conditions: read-out: Drug metabolism
[20] = Drug metabolism in human hepatocytes assessed as glucuronidation at 1 uM measured at 120 mins; assay type: ADME, cell-based, Hepatocyte; conditions: read-out: Drug metabolism
[21] = Half life in human; assay type: ADME
[22] = biological target: T1, ATP-sensitive inward rectifier potassium channel 10 (Homo sapiens) (UniProt P78508); assay: Inhibition of Kir4.1 (unknown origin) upto 30 uM
T1 sequence (whole entry): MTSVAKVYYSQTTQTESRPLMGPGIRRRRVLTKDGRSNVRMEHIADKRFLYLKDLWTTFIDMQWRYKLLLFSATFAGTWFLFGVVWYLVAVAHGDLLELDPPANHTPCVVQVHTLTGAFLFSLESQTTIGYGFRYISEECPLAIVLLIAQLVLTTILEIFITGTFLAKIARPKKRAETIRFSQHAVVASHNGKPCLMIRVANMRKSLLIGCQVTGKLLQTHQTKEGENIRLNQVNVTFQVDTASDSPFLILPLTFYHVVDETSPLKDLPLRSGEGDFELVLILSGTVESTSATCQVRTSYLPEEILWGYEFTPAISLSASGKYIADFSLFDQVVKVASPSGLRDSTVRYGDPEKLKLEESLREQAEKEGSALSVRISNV

[23] = biological target: Voltage-dependent L-type calcium channel subunit alpha-1C (Homo sapiens, UniProt Q13936); assay: Inhibition of Cav1.2 (unknown origin)
[24] = biological target: Sodium channel protein type 5 subunit alpha (Homo sapiens, UniProt Q14524); assay: Inhibition of Nav1.5 (unknown origin)
Cytochrome P450 3A4 [25] = biological target: T2, Cytochrome P450 3A4 (Homo sapiens, UniProt P08684); assay: Reversible inhibition of human CYP3A4; assay type: ADME
Cytochrome P450 2D6 = Cytochrome P450 2D6 (Homo sapiens, UniProt P10635); assay: Reversible inhibition of human CYP2D6; assay type: ADME
Cytochrome P450 3A4 [26] = biological target: T2, Cytochrome P450 3A4; assay: Time dependent inhibition of human CYP3A4 at 10 to 50 uM; assay type: ADME
[27] = biological target: Sodium-dependent serotonin transporter (Homo sapiens, UniProt P31645); assay: Inhibition of human SERT
[28] = Cardiotoxicity in vagotomized cardiovascular dog model assessed as effect on mean arterial pressure at plasma concentration <= 11.6 uM at 1 to 7 mg/kg, iv administered during three sequential 30 min periods; assay type: toxicity, organism-based, Canis lupus familiaris; conditions: in vivo, 0.5 h
In short: (§4)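 Anesthetized, vagotomized dogs received IV infusions over sequential periods at 1, 2 and 7 mg/kg (10 mg/kg cumulative). Heart rate, mean arterial pressure and ECG intervals (PR, QRS, QT/QTc) were recorded predose and during each infusion period. Plasma concentrations were measured.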

[29] = Cardiotoxicity in vagotomized cardiovascular dog model assessed as effect on PR interval at plasma concentration <= 11.6 uM at 1 to 7 mg/kg, iv administered during three sequential 30 min periods; assay type: toxicity, organism-based, Canis lupus familiaris; conditions: in vivo, 0.5 h; in short: as §4
Rattus norvegicus [30] = assay: Antihypertensive activity in spontaneously hypertensive rat assessed as reduction in systolic blood pressure at 1 mg/kg via oral gavage qd administered for 4 days measured on day 4 by telemetry (reference value: 2.5 +/- 2.2 mmHg); assay type: functional
Rattus norvegicus [31] = assay: Antihypertensive activity in spontaneously hypertensive rat assessed as reduction in systolic blood pressure at 3 mg/kg via oral gavage qd administered for 4 days measured on day 4 by telemetry (reference value: 2.5 +/- 2.2 mmHg); assay type: functional
Rattus norvegicus [32] = assay: Antihypertensive activity in spontaneously hypertensive rat assessed as reduction in systolic blood pressure at 10 mg/kg via oral gavage qd administered for 4 days measured on day 4 by telemetry (reference value: 2.5 +/- 2.2 mmHg); assay type: functional
[33] = Drug metabolism in bile duct cannulated rat assessed as CYP3A4-mediated oxidative metabolite formation; assay type: ADME
[34] = Drug metabolism in bile duct cannulated rat assessed as lactone hydrolysis; assay type: ADME

T2 sequence (P08684 whole entry): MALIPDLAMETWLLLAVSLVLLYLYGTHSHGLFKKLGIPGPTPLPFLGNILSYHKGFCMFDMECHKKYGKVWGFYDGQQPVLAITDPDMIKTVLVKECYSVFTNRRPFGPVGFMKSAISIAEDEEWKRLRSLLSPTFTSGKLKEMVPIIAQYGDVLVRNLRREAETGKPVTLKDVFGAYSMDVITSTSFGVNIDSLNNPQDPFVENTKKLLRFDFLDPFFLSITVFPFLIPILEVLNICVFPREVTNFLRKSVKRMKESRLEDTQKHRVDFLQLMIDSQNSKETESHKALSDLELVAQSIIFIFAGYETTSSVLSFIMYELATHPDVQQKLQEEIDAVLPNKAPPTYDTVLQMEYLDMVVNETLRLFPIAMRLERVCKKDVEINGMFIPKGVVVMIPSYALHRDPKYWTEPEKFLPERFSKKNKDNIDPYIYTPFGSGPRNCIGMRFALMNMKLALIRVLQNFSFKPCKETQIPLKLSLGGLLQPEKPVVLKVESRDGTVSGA
Sequence of Sodium channel protein type 5 subunit alpha (Q14524 whole entry): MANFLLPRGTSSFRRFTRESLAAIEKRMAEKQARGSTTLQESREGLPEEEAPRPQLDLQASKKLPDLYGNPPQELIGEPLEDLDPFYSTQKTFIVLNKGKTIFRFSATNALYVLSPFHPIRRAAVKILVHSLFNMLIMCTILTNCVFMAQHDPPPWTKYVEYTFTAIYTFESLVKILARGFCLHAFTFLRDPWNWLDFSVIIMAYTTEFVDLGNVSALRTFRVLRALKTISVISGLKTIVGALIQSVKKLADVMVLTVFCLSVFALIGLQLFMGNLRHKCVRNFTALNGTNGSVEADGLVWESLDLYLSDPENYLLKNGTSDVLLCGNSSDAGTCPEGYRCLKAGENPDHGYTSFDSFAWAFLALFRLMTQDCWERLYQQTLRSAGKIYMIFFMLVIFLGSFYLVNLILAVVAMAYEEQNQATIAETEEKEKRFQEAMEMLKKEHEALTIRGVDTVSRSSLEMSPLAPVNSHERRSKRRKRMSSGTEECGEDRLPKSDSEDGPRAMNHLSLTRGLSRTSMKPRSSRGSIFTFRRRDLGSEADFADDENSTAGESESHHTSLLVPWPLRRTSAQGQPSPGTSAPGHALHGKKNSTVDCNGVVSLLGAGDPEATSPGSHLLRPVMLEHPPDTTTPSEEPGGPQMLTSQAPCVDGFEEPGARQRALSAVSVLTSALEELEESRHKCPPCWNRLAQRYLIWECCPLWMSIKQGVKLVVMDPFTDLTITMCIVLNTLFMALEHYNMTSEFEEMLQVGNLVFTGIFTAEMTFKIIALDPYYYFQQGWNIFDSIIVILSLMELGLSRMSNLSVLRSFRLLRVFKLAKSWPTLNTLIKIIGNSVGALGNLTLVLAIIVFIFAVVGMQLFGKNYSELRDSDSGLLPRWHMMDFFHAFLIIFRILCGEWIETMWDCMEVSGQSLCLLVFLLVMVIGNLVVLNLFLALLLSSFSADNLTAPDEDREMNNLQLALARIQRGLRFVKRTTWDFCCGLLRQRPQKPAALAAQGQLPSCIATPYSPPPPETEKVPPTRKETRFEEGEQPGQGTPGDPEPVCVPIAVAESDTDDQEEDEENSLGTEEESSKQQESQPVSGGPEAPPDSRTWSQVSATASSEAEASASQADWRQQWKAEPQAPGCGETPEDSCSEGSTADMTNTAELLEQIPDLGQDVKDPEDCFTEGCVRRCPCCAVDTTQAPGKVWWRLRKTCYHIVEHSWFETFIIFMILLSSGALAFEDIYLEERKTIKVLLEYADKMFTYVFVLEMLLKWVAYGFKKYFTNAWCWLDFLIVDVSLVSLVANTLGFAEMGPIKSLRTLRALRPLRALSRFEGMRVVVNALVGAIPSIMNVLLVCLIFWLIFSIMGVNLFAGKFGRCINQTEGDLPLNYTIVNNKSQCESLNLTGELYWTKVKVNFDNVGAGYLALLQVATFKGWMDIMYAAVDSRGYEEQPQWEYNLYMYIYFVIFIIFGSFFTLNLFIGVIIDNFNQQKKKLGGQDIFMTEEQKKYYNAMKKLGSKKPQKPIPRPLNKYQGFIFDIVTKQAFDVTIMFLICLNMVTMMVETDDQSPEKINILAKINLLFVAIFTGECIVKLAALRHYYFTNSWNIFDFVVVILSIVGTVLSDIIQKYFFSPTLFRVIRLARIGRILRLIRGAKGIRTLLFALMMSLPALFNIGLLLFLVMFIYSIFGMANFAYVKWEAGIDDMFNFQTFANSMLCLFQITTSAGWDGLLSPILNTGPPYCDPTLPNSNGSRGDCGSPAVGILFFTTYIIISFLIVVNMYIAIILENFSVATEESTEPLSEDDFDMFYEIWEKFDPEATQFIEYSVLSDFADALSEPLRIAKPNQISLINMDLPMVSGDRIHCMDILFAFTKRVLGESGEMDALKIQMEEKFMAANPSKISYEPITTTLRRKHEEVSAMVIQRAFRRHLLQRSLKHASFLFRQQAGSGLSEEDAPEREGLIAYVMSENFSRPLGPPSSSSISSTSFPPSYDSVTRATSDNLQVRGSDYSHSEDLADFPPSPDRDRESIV
Sequence of Voltage-dependent L-type calcium channel subunit alpha-1C (Q13936 whole entry): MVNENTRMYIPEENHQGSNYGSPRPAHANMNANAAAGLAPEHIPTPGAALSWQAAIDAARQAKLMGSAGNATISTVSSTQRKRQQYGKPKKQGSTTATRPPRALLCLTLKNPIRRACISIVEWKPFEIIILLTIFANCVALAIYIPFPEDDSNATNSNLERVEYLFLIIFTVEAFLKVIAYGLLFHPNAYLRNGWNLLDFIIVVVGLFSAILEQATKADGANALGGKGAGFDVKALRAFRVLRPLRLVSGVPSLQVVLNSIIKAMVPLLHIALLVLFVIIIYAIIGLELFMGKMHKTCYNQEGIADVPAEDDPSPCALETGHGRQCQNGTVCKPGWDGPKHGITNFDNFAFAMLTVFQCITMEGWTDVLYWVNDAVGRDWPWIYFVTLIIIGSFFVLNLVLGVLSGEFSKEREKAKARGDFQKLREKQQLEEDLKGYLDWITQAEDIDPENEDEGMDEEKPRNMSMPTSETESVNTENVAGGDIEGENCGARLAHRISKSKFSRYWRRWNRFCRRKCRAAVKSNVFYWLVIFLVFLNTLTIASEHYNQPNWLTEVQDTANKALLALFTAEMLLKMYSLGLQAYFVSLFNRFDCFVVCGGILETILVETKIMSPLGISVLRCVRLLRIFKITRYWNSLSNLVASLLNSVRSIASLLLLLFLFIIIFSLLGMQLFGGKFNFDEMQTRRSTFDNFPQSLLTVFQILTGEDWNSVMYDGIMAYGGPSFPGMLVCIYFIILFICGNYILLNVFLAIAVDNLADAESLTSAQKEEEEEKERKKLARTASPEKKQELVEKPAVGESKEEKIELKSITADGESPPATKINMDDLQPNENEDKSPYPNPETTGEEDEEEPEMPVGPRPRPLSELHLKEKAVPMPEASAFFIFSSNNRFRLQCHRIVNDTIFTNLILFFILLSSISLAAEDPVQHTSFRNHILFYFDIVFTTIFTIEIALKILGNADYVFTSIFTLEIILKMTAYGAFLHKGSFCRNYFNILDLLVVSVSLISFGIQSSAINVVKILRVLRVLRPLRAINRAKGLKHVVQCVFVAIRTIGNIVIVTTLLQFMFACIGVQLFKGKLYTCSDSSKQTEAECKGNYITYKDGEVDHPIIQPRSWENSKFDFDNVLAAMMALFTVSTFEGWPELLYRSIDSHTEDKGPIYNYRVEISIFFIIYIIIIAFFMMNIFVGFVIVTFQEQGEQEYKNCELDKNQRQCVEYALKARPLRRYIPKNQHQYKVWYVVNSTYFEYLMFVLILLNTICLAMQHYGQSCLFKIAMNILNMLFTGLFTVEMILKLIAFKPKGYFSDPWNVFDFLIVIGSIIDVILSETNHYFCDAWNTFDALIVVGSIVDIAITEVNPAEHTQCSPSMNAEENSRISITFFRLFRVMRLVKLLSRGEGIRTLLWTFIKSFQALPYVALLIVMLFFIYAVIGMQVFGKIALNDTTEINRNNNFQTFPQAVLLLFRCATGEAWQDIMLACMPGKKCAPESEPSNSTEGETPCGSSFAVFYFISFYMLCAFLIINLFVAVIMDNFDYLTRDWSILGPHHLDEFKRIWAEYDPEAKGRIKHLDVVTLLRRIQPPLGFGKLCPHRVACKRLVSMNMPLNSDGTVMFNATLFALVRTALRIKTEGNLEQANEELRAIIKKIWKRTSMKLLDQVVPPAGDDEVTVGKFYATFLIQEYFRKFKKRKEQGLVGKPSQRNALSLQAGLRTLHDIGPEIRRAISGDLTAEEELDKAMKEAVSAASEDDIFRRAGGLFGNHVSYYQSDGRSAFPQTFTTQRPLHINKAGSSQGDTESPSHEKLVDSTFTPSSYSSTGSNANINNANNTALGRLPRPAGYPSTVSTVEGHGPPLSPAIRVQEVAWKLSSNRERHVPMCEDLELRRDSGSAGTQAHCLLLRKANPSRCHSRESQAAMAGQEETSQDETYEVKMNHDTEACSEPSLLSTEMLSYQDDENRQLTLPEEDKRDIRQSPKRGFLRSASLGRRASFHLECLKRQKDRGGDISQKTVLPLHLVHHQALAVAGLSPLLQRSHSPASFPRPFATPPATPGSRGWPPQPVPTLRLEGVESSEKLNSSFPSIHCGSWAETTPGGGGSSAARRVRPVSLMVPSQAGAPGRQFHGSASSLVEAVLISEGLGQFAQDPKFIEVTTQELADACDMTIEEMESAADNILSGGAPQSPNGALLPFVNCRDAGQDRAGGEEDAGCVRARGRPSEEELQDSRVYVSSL

For Cc1c([C@@H](O)CN2CCN(C[C@H](O)c3ccc4c(c3C)COC4=O)CC2)ccc2c1COC2=O [MK-7145], the IC50 [1] was 23 µM, the “fold change (FC)” value (Rattus norvegicus [2]) was 9.4 and the “fold change (FC)” value (Rattus norvegicus [3]) was 8. The “fold change (FC)” value (Rattus norvegicus [4]) was 8.5, the “fold change (FC)” value (Rattus norvegicus [5]) was 6.4 and the “fold change (FC)” value (Rattus norvegicus [6]) was 8.6. The “fold change (FC)” value (Rattus norvegicus [7]) was 2.1, the “fold change (FC)” value (Rattus norvegicus [8]) was 1.8 and the clearance [9] was 56 mL/min/kg. It also gave a Vd [10] of 3.8 L/kg, a bioavailability [11] of 21% and an AUC/dose [12] of 0.32 µM·kg·h/mg. It also gave a half-life [13] of 1.7 h, a clearance [14] of 29 mL/min/kg and a Drug metabolism [15] of 15 to 37%. For the same compound, the metabolised at 2 h, 1 µM [16] was 15 to 37%, the metabolised at 2 h, 1 µM [17] was 15 to 37% and the metabolised at 2 h, 1 µM [18] was less than 1%. The metabolised at 2 h, 1 µM [19] was less than 1%, the metabolised at 2 h, 1 µM [20] was less than 1% and the half-life [21] was 5 h. For the same compound, the inhibition [22] was “inactive”, the IC50 [23] was greater than 30 µM and the IC50 [24] was greater than 30 µM. For the same compound, the IC50 (Cytochrome P450 3A4 [25]) was greater than 50 µM, the IC50 (Cytochrome P450 2D6) was greater than 50 µM and the TDI (Cytochrome P450 3A4 [26]) was “Not Active”. For the same compound, the IC50 [27] was 0.12 µM, the Activity [28] was “Non-Toxic” and the Activity [29] was “Non-Toxic”. The Activity (Rattus norvegicus [30]) was 9.4 mmHg, the Activity (Rattus norvegicus [31]) was 12.4 mmHg and the Activity (Rattus norvegicus [32]) was 19.9 mmHg. For the same compound, the Drug metabolism [33] was “Metabolite_Detected” and the Drug metabolism [34] was “Metabolite_Detected”.
